Data set [1] is described as follows: melting temperature; fluorescence melt of hairpins on a sequencing array, two-state fit, raised by 9.35 °C to match UV melts. As to conditions: sodium 0.088 M. Put shortly:
(§1)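 Two-state fits, bootstrapped, provided melting temperature and folding enthalpy from Cy3 fluorescence normalised to pre-quench Cy3 and to control constructs. Library hairpins with annealed Cy3 and quencher oligos were imaged on a sequenced MiSeq flow cell in 50 mM Na-HEPES pH 8.0, 25 mM NaCl, at 2.5 °C intervals up to 60 °C. Four replicates were combined with inverse-variance weighting. A 9.35 °C upward shift was applied to fitted temperatures to match UV melts.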

A short description of data set [2]: folding enthalpy; higher = less favourable; fluorescence melt of hairpins on a sequencing array, two-state fit. As to conditions: sodium 0.088 M. Put shortly:
as §1

Regarding GTTATCGAAAGATAAC ((((((....)))))), the Tm in data set [1] is 53.1 °C. The folding enthalpy in data set [2] is -42.8 kcal/mol.
The matching figures for GTTATCGAAAGATACAAC ((((((....)))..))): 23.5 °C and -9.31 kcal/mol.
On the same counts, the results for GTTATCGGAAACGATAAC (((((((....))))))) are 57 °C and -46.2 kcal/mol.
The matching figures for GTTATCGGAAACGGTAAC ((((.((....)).)))): 44.9 °C and -26.8 kcal/mol.
Regarding GTTATGCGAAAGCAAAC (((.(((....)))))), in data set [1], the Tm was found to be 36.5 °C. Besides, the folding enthalpy in data set [2] was -14.3 kcal/mol.
The matching figures for GTTATGGAAACATAAC ((((((....)))))): 47.5 °C and -30.3 kcal/mol.
The matching figures for GTTATGGCGAAAGCCAAC (((..(((....)))))): 29.5 °C and -8.21 kcal/mol.
For the sequence GTTATTGGAAACAATAGC (.(((((....))))).), the Tm in data set [1] amounted to 33.4 °C. Also, in data set [2], the folding enthalpy is -18.9 kcal/mol.
Consider GTTATTGGAAACAATGAC ((.((((....)))).)), for which the Tm in data set [1] stood at 36.9 °C. Further, in data set [2], the folding enthalpy is -32.5 kcal/mol.
The matching figures for GTTATTGGAAACAGTAAC ((((.((....)).)))): 33.4 °C and -27.5 kcal/mol.
The matching figures for GTTATTGGAAACGATAAC (((((.(....).))))): 38.7 °C and -21.5 kcal/mol.
On the same counts, the results for GTTCAAGGAAACCTGAAC (((((.(....).))))) are 35.6 °C and -30.1 kcal/mol.
As to GTTCAAGGAAACTTGAGC (.(((((....))))).), the Tm in data set [1] is 40.1 °C. Further, the folding enthalpy in data set [2] is -22.5 kcal/mol.
On the same counts, the results for GTTCACCCGAAAGGGAAC (((..(((....)))))) are 37.2 °C and -14.3 kcal/mol.
Take GTTCACCGAAAGGTTAAC (((.(((....))).))): the Tm in data set [1] worked out at 42.3 °C. Moreover, the folding enthalpy in data set [2] was -26.4 kcal/mol.
On the same counts, the results for GTTCACGAAAGTGACAAC ((((((....)))..))) are 35.3 °C and -10.1 kcal/mol.
GTTCACGAAAGTGAGAAC ((((((....)))..))): in data set [1], the Tm stood at 37.5 °C. Also, the folding enthalpy in data set [2] is -11.2 kcal/mol.
On the same counts, the results for GTTCACGAAAGTGTAAAC ((((((....)))..))) are 28.2 °C and -12.3 kcal/mol.
For GTTCACGAAAGTGTTAAC ((((((....)))..))), the Tm in data set [1] came out at 28 °C. Also, the folding enthalpy in data set [2] is -12.2 kcal/mol.
As to GTTCAGAAATGAAC (((((....))))), the Tm in data set [1] was 41.8 °C. Further, in data set [2], the folding enthalpy is -21.2 kcal/mol.
The matching figures for GTTCAGCGAAAGCTAAAC (((.(((....))).))): 37.8 °C and -21.6 kcal/mol.
The matching figures for GTTCAGCGAAAGCTCAAC (((.(((....))).))): 33.2 °C and -15.4 kcal/mol.
On the same counts, the results for GTTCAGGGAAACCTGGAC ((.((((....)))).)) are 48.9 °C and -29.6 kcal/mol.
In the case of GTTCATCGAAAGATAAC (((.(((....)))))), in data set [1], the Tm stood at 32.3 °C. In data set [2], the folding enthalpy was -12.4 kcal/mol.
The matching figures for GTTCCCACGAAAGTGAAC (((..(((....)))))): 25.7 °C and -10 kcal/mol.
On the same counts, the results for GTTCCCCGAAAGGGCAAC (((.(((....))).))) are 35.2 °C and -14.5 kcal/mol.
On the same counts, the results for GTTCCCGAAAGGGCAAAC ((((((....)))..))) are 28.9 °C and -9.62 kcal/mol.
Turning to GTTCCCGAAAGGGTAAAC ((((((....)))..))), the Tm in data set [1] is 28.8 °C. Moreover, the folding enthalpy in data set [2] was -11.5 kcal/mol.
The matching figures for GTTCCCGAAAGGGTAAC ((((((....))).))): 40.9 °C and -17.6 kcal/mol.
On the same counts, the results for GTTCCGCGAAAGCGAAC (((.(((....)))))) are 50.8 °C and -14.7 kcal/mol.
On the same counts, the results for GTTCCTCGAAAGAGTAAC (((.(((....))).))) are 34.1 °C and -27.6 kcal/mol.
Regarding GTTCCTGGAAACAGGAAC (((((((....))))))), in data set [1], the Tm came to 63.5 °C. Besides, in data set [2], the folding enthalpy is -40.9 kcal/mol.
The matching figures for GTTCGACGAAAGTCCAAC (((.(((....))).))): 34.5 °C and -19.8 kcal/mol.
The matching figures for GTTCGCACGAAAGTGAAC (((..(((....)))))): 39 °C and -16.3 kcal/mol.
The matching figures for GTTCGCCGAAAGGCAAAC (((.(((....))).))): 46.9 °C and -18.1 kcal/mol.
Regarding GTTCGCGAAAGCGAAAAC ((((((....)))..))), the Tm in data set [1] was determined as 47.4 °C. The folding enthalpy in data set [2] was -9.22 kcal/mol.

The values are drawn from the array DNA melting data of Ke et al. (doi:10.1101/2024.01.08.574731).
